Source: ChEMBL document CHEMBL1123804, “Beta-substituted cysteines as sequestering agents for ethanol-derived acetaldehyde in vivo” (1987)

Columns and labels:
Type in all cases: functional
Rattus norvegicus [1] = assay: Compound tested for the percentage of administration dose excreted in rat feces was determined in 0-24 hr
Method in brief: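 A radiolabeled dose (14C in the acetaldehyde moiety, with carrier, in water) of 8.0 mmol/kg at 1.0 mL/100 g went to two overnight-fasted male Sprague-Dawley-descent rats (207 g, 247 g) in all-glass metabolism cages. Feces collected over 24 h were lyophilized and pulverized, and 250-mg samples were combusted to 14CO2 for scintillation counting. Values are the mean ± SD of two animals.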

Rattus norvegicus [2] = organism: Rattus norvegicus; assay: Compound tested for the percentage of CO2 expired in rat was determined in 2-4h
Method in brief: (§1)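 14C label on the acetaldehyde moiety, diluted with unlabeled carrier in water and given at 8.0 mmol/kg (1.0 mL/100 g; radioactivity of the solution counted in duplicate). Two male Sprague-Dawley-descent rats (207 g, 247 g) were fasted overnight and housed in all-glass metabolism cages. Expired CO2 went into two successive cold methoxyethanol/ethanolamine (2:1) traps, sampled at 2, 4, 8, 16 and 24 h. Duplicates were counted by liquid scintillation, and values are the mean ± SD of two animals.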

Rattus norvegicus [3] = organism: Rattus norvegicus; assay: Compound tested for the percentage of CO2 expired in rat was determined in 0-24 hr; method in brief: as §1
Rattus norvegicus [4] = assay: Compound tested for the percentage of administered dose excreted in rat urine was determined in 4-8h
Method in brief: (§2)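 Labeled material (14C on the acetaldehyde part, with unlabeled carrier, in water) was dosed at 8.0 mmol/kg, 1.0 mL/100 g, to two overnight-fasted male Sprague-Dawley-descent rats (207 g, 247 g) kept in all-glass metabolism cages. Urine was collected separately at 2, 4, 8, 16 and 24 h. Duplicate samples were counted by liquid scintillation, and results are averaged ± SD across the two animals.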

Rattus norvegicus [5] = organism: Rattus norvegicus; assay: Compound tested for the percentage of CO2 expired in rat was determined in 16-24h; method in brief: as §1
Rattus norvegicus [6] = assay: Compound tested for the percentage of administered dose excreted in rat urine was determined in 0-2 hr; method in brief: as §2
Rattus norvegicus [7] = assay: Compound tested for the percentage of administered dose excreted in rat urine was determined in 8-16h; method in brief: as §2
Rattus norvegicus [8] = organism: Rattus norvegicus; assay: Compound tested for the percentage of CO2 expired in rat was determined in 0-2 hr; method in brief: as §1
Rattus norvegicus [9] = assay: Compound tested for the percentage of administered dose excreted in rat urine was determined in 16-24h; method in brief: as §2
Rattus norvegicus [10] = assay: Compound tested for the percentage of administered dose excreted in rat urine was determined in 2-4h; method in brief: as §2
Rattus norvegicus [11] = organism: Rattus norvegicus; assay: Compound tested for the percentage of CO2 expired in rat was determined in 4-8h; method in brief: as §1
Rattus norvegicus [12] = assay: Compound tested for the percentage of administered dose excreted in rat urine was determined in 0-24 hr; method in brief: as §2
Rattus norvegicus [13] = organism: Rattus norvegicus; assay: Compound tested for the percentage of CO2 expired in rat was determined in 8-16h; method in brief: as §1

CC1N[C@@H](C(=O)O)C(C)(C)S1 (stereo partly drawn)
Excreted (Rattus norvegicus [1]): 1.38% | Excreted (Rattus norvegicus [2]): 1.7% | Excreted (Rattus norvegicus [3]): 5.83% | Excreted (Rattus norvegicus [4]): 12.7% | Excreted (Rattus norvegicus [5]): 0.28% | Excreted (Rattus norvegicus [6]): 36.3% | Excreted (Rattus norvegicus [7]): 3.12% | Excreted (Rattus norvegicus [8]): 2.01% | Excreted (Rattus norvegicus [9]): 1.18% | Excreted (Rattus norvegicus [10]): 25.9% | Excreted (Rattus norvegicus [11]): 1.36% | Excreted (Rattus norvegicus [12]): 79.2% | Excreted (Rattus norvegicus [13]): 0.48%
